Test results: ChEMBL document CHEMBL4732158, “Bicyclic Ligand-Biased Agonists of S1P: Exploring Side Chain Modifications to Modulate the PK, PD, and Safety Profiles” (J Med Chem, 2021)
Activity calls are given as the source filed them. The calls are words filed in the database; no cut-off is given here.

Key:
[1] = AUC ratio in orally dosed cynomolgus monkey blood assessed as phosphate metabolite to parent compound; type: ADME, organism-based, Macaca fascicularis; settings: in vivo, po
In short: (§1)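 Phosphate-to-parent ratio computed as blood AUC ratio after oral dosing in rats, dogs and monkeys.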

Rattus norvegicus [2] = test: Reduction in circulating lymphocytes count in Lewis rat at 2 mg/kg, po measured at 4 hrs by hematology analyzer based analysis; type: functional; design: scale not given: the % may be the effect or the level left
In short: (§2)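 Lewis rats (n = 2−4) dosed orally; whole-blood lymphocyte counts taken 4 h and 24 h after dosing and reduction expressed versus vehicle-treated rats. Significance by ANOVA with Dunnett's test (p < 0.05 vs vehicle). Blood levels of parent and phosphate metabolite measured at the same time points in this PK/PD screen.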

Rattus norvegicus [3] = test: Antiinflammatory activity in complete freund's adjuvant-induced Lewis rat model of arthritis assessed as effective dose administered via oral gavage once daily by plethysmometric method; type: functional
[4] = Drug concentration in Lewis rat blood assessed as concentration of parent compound at 2 mg/kg, po measured at 4 hrs by LC-MS/MS analysis; type: ADME, organism-based; settings: Lewis, blood, read-out: Ct
In short: (§3)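 Lewis rats (n = 2−4) dosed orally at 0.5, 1, 2 or 5 mg/kg; blood parent and phosphate metabolite concentrations and lymphocyte counts taken 4 and 24 h post-dose; phosphate-to-parent ratio from 24 h levels; significance versus vehicle by ANOVA with Dunnett's test.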

[5] = Cardiotoxicity in human iPSC derived cardiomyocytes assessed as change in heart rate at 1 nM measured over 2 hrs by multi-electrode array relative to control; type: toxicity, cell-based; settings: stem cell-derived cardiomyocyte, 0.001 µM
In short: (§4)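 Phosphate metabolite of each compound prepared and tested on cultured human induced pluripotent stem cell-derived cardiomyocytes at 1 and 10 nM; beat rate change averaged over three or more replicates per concentration unless noted (some n = 2).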

[6] = Clearance in Sprague- Dawley rat at 2 mg/kg, iv; type: ADME, organism-based; settings: in vivo
[7] = Volume of distribution at steady state in cynomolgus monkey at 1 mg/kg, po or 1 mg/kg, iv; type: ADME, organism-based, Macaca fascicularis; settings: in vivo, read-out: Vdss
In short: (§5)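 Single IV and oral dosing in male animals, n = 3. Rats were Sprague-Dawley. Vehicle: 18.4% hydroxypropyl-β-cyclodextrin in 13.8 mM citric acid. Blood concentrations followed over time; terminal T1/2 and steady-state volume of distribution taken from the IV dose.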

[8] = Terminal half life in dog at 1 mg/kg, po; type: ADME, organism-based, Canis lupus familiaris; settings: in vivo, read-out: beta t1/2 (converted)
[9] = Volume of distribution at steady state in Sprague- Dawley rat at 2 mg/kg, iv; type: ADME, organism-based; settings: in vivo, read-out: Vdss; in short: as §5
[10] = Reduction in circulating lymphocytes count in Lewis rat at 2 mg/kg, po measured at 24 hrs by hematology analyzer based analysis; type: Functional, organism-based; design: scale not given: the % may be the effect or the level left; settings: in vivo; in short: as §2
[11] = Terminal half life in Sprague- Dawley rat at 2 mg/kg, iv; type: ADME, organism-based; settings: in vivo, read-out: beta t1/2 (converted); in short: as §5
[12] = Terminal half life in cynomolgus monkey at 1 mg/kg, po or 1 mg/kg, iv; type: ADME, organism-based, Macaca fascicularis; settings: in vivo, read-out: beta t1/2 (converted); in short: as §5
[13] = AUC ratio in orally dosed Beagle dog blood assessed as phosphate metabolite to parent compound; type: ADME, organism-based, Canis lupus familiaris; settings: in vivo, po; in short: as §1
[14] = Drug concentration in Lewis rat blood assessed as concentration of parent compound at 2 mg/kg, po measured at 24 hrs by LC-MS/MS analysis; type: ADME, organism-based; settings: in vivo, read-out: Ct; in short: as §3
[15] = AUC ratio in orally dosed Sprague-Dawley rat blood assessed as phosphate metabolite to parent compound; type: ADME, organism-based; settings: in vivo, po; in short: as §1
[16] = Pulmonary toxicity in Lewis rat assessed as fold elevation of BAL protein content at 2 mg/kg, po by chemistry analyzer based analysis relative to control; type: organism-based; settings: in vivo
In short: (§6)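 Lewis rats dosed orally; bronchoalveolar lavage protein measured at study end, expressed as fold over vehicle control.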

[17] = Oral bioavailability in cynomolgus monkey at 1 mg/kg; type: ADME, organism-based, Macaca fascicularis; settings: in vivo
Rattus norvegicus [18] = test: Antiinflammatory activity in complete freund's adjuvant-induced Lewis rat model of arthritis assessed as reduction in paw swelling at 0.3 mg/kg, po administered via gavage once daily and measured at day 13 to 20 by plethysmometric method relative to control; type: functional; design: scale not given: the % may be the effect or the level left; settings: time 13-20 day
[19] = Ratio of drug metabolism in Lewis rat blood assessed as phosphate ester metabolite to parent drug at 2 mg/kg, po measured at 24 hrs by LC-MS/MS analysis; type: ADME, organism-based; settings: in vivo; in short: as §3
[20] = Half life in Lewis rat at 2 mg/kg, po measured at 4 to 72 hrs; type: ADME, organism-based; settings: Lewis, in vivo, time 4-72 hrs
In short: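 Half-life estimated from oral-dosing blood PK profiles in Lewis rats sampled at four time points: 4, 24, 48 and 72 h.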

[21] = Cardiotoxicity in human iPSC derived cardiomyocytes assessed as change in heart rate at 10 nM measured over 2 hrs by multi-electrode array relative to control; type: toxicity, cell-based; settings: stem cell-derived cardiomyocyte, 0.01 µM; in short: as §4
[22] = Clearance in cynomolgus monkey at 1 mg/kg, iv; type: ADME, organism-based, Macaca fascicularis; settings: in vivo
Rattus norvegicus [23] = test: Antiinflammatory activity in complete freund's adjuvant-induced Lewis rat model of arthritis assessed as increase in paw volume at 2.5 mg/kg, po administered via gavage once daily by plethysmometric method; type: functional, organism-based
[24] = Oral bioavailability in Sprague- Dawley rat at 1 mg/kg; type: ADME, organism-based; settings: in vivo
Rattus norvegicus [25] = test: Antiinflammatory activity in complete freund's adjuvant-induced Lewis rat model of arthritis assessed as reduction in paw edema administered via oral gavage once daily by plethysmometric method; type: functional, organism-based
Rattus norvegicus [26] = test: Antiinflammatory activity in complete freund's adjuvant-induced Lewis rat model of arthritis assessed as reduction in paw swelling at 0.5 mg/kg, po administered via gavage once daily and measured at day 18 to 22 by plethysmometric method relative to control; type: functional; design: scale not given: the % may be the effect or the level left; settings: time 18-22 day
Rattus norvegicus [27] = test: Antiinflammatory activity in complete freund's adjuvant-induced Lewis rat model of arthritis assessed as reduction in paw edema at 0.5 mg/kg, po administered via gavage once daily and measured at day 18 to 22 by plethysmometric method; type: functional, organism-based; settings: time 18-22 day
[28] = Terminal half life in Sprague- Dawley rat at 1 mg/kg, po or 1 mg/kg, iv; type: ADME, organism-based; settings: in vivo, read-out: beta t1/2 (converted); in short: as §5
[29] = Volume of distribution at steady state in Sprague- Dawley rat at 1 mg/kg, po or 1 mg/kg, iv; type: ADME, organism-based; settings: in vivo, read-out: Vdss; in short: as §5
[30] = Clearance in Sprague- Dawley rat at 1 mg/kg, iv; type: ADME, organism-based; settings: in vivo
[31] = Pulmonary toxicity in Lewis rat assessed as fold elevation of BAL protein content at 15 mg/kg, po by chemistry analyzer based analysis relative to control; type: organism-based; settings: in vivo; in short: as §6
[32] = molecular target: T1, Sphingosine 1-phosphate receptor 4 (Homo sapiens, UniProt O95977); test: Agonist activity at recombinant human S1P4 expressed in CHO cell membranes assessed as stimulation of [35S]-GTPgammaS binding measured after 45 mins by liquid scintillation counting method; type: functional, Membrane
T1 sequence (O95977 whole entry): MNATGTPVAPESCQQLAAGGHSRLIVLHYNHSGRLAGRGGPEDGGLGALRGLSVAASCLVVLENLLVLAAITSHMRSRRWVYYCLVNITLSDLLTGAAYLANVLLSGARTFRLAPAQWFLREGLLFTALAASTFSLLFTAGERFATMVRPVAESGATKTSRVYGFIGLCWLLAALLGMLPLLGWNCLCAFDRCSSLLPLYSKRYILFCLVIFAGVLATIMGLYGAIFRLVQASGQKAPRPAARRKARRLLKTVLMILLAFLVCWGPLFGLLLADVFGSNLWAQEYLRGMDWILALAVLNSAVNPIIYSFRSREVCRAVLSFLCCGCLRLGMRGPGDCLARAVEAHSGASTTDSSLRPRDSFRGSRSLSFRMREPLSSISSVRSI

[33] = Antimigratory activity against human T cells assessed as inhibition of S1P-induced T cell migration preincubated for 10 mins followed by addition of S1P measured after 120 mins by calcein-AM dye based fluorescence analysis; type: functional

Ratio AUC [1] | concentration at 4 h [4] [nM] | Vd [7] [L/kg] | Activity [10] [%] | half-life [12] [min] | concentration [14] [nM] | Ratio AUC [15] | bioavailability [17] [%] | Ratio [19] | half-life [20] [min] | clearance [22] [mL/min/kg] | Structure (SMILES) | Activity (Rattus norvegicus [2]) [%] | ED50 (Rattus norvegicus [3]) [mg/kg] | Activity [5] [%] | fold change (FC) [16] | Activity [21] [%] | further results
< 0.1 | 188 | 9.9 | 82 | 1020 | 98 | 0.3 | 69 | 2.6 | 1080 | 9.7 | COCCCCCC1CCc2cc([C@H]3CC[C@](N)(CO)C3)ccc2C1 (single isomer, unassigned; 24) | 67 | 0.3 | -7 | 1.5 | -23 | clearance [6]: 10 mL/min/kg; half-life [8]: 3.38 days; Vd [9]: 13 L/kg; half-life [11]: 1140 min; Ratio AUC [13]: 0.31; Activity (Rattus norvegicus [18]): 50%
0.73 | 172 | 8.4 | 83 | 1260 | 110 | 0.9 | 76 | 1.8 | 1560 | 7.4 | CCOCCCC1CCc2cc([C@H]3CC[C@](N)(CO)C3)ccc2C1 (single isomer, unassigned) | 78 | 0.3 | -14 | 1.2 | -29 | Activity (Rattus norvegicus [23]): inactive; bioavailability [24]: 45%; Activity (Rattus norvegicus [25]): Dose-dependent effect; Activity (Rattus norvegicus [26]): 75%; Activity (Rattus norvegicus [27]): inactive; half-life [28]: 1740 min; Vd [29]: 12 L/kg; clearance [30]: 6 mL/min/kg
 | 141 |  | 74 |  | 33 |  |  | 2.8 | 780 |  | COCCCC1CCc2cc([C@H]3CC[C@](N)(CO)C3)ccc2C1 (stereo in doubt; 22a) |  |  |  |  |  | Activity (Rattus norvegicus [2]; 2 mg/kg, 4 h): 76%; fold change (FC) [31]: 3
 |  |  |  |  |  |  |  |  |  |  | CCCCCCCCc1ccc(CCC(N)(CO)COP(=O)(O)O)cc1 (stereo not given) |  |  |  |  |  | EC50 [32]: 1.6 nM; IC50 [33]: 1.2 nM
